Experimental data reported in ChEMBL document CHEMBL4118103, “Synthesis and Bioactivity Investigation of the Individual Components of Cyclic Lipopeptide Antibiotics” (J Med Chem, 2018).
Values after ≈ are worked out from the molar mass of the structure shown. Bridge positions count the residues as written; N and C are the ends. Square brackets hold non-standard residues; d marks the D form. Peptide text beside a SMILES is read from it. * marks the point of attachment. Heptanoyl(6-Me) = CC(C)CCCCC(=O)*; X1 = CC[C@H](C)CCCCC(=O)*; Dab = NCC[C@H](N)C(=O)O; Nva = CCC[C@H](N)C(=O)O

Columns and labels:
Escherichia coli [1] = assay: Antibacterial activity against Escherichia coli ATCC 25922 after 18 hrs by agar dilution method; type: functional; settings: ATCC 25922, 18 h
Procedure, shortened: (§1)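 Serial two-fold agar dilution per CLSI; bacteria cultured in Mueller-Hinton broth, inoculum about 10^4 cfu/spot; final concentrations 0.03-128 µg/mL; plates incubated 35 °C for 18 h. MIC = lowest concentration preventing visible growth; representative of at least two independent experiments, a third run when the two disagreed.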

Escherichia coli [2] = assay: Antibacterial activity against extended-spectrum beta-lactamase producing Escherichia coli isolate 14-11 after 18 hrs by agar dilution method; type: functional; settings: isolate 14-11, 18 h; procedure, shortened: as §1
Klebsiella pneumoniae [3] = assay: Antibacterial activity against extended-spectrum beta-lactamase producing Klebsiella pneumoniae 700603 after 18 hrs by agar dilution method; type: functional; settings: Klebsiella pneumoniae, 700603, 18 h; procedure, shortened: as §1
Klebsiella pneumoniae [4] = assay: Antibacterial activity against NDM-1 producing Klebsiella pneumoniae ATCC BAA-2146 after 18 hrs by agar dilution method; type: functional; settings: ATCC BAA-2146, 18 h; procedure, shortened: as §1
Pseudomonas aeruginosa = assay: Antibacterial activity against Pseudomonas aeruginosa ATCC 27853 after 18 hrs by agar dilution method; type: functional; settings: ATCC 27853, 18 h; procedure, shortened: as §1
Acinetobacter baumannii = assay: Antibacterial activity against Acinetobacter baumannii ATCC 19606 after 18 hrs by agar dilution method; type: functional; settings: ATCC 19606 = CIP 70.34 = JCM 6841, 18 h; procedure, shortened: as §1
[5] = (§2) Cytotoxicity against African green monkey Vero cells after 72 hrs by MTT assay; type: cell-based; settings: chlorocebus sabaeus, Vero cells
Procedure, shortened: (§3)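 Vero cells seeded at 2x10^3 cells/well, incubated 24 h at 37 °C, 5% CO2, then exposed to compound 72 h; MTT added for 2 h, medium removed, formazan dissolved in DMSO, absorbance read at 570 nm. Viability relative to untreated cells (100%); CC50 as mean ± SD of three independent experiments, each in triplicate.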

[6] = Acute toxicity in iv dosed ICR mouse assessed as survival measured daily for 7 days; type: organism-based; settings: in vivo
Procedure, shortened: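 ICR mice, 18 to 22 g, 4 weeks old, 10 per group (5 male, 5 female). Four to five intravenous dose groups per compound. Survival recorded daily for 7 days. LD50 (dose per kg body weight lethal to 50%) calculated by the Bliss method. LD50 values compared by one-way ANOVA.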

Mus musculus [7] = assay: Nephrotoxicity in ICR mouse assessed as tubular dilation at 2.5 mg/kg, iv bid for 7 days measured after 2 hrs post last dose by hematoxylin and eosin staining based assay; type: toxicity, organism-based; settings: in vivo
Procedure, shortened: (§4)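 ICR mice, 18-22 g, 4 weeks old, n=8 per group (4 male, 4 female); component in saline (0.25 mg/mL, kept at 4 °C) given iv at 2.5 mg/kg twice daily, 8 h apart, for 7 days. Kidneys taken 2 h after last dose, formalin-fixed, paraffin-embedded, sectioned, H&E stained and examined by light microscopy; saline controls included.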

Mus musculus [8] = assay: Nephrotoxicity in ICR mouse assessed as induction of prominent nuclei at 2.5 mg/kg, iv bid for 7 days measured after 2 hrs post last dose by hematoxylin and eosin staining based assay; type: toxicity, organism-based; settings: in vivo; procedure, shortened: as §4
Mus musculus [9] = assay: Nephrotoxicity in ICR mouse assessed as pale tubular casts at 2.5 mg/kg, iv bid for 7 days measured after 2 hrs post last dose by hematoxylin and eosin staining based assay; type: toxicity, organism-based; settings: in vivo; procedure, shortened: as §4
Vero = assay: as §2; type: cell-based; settings: chlorocebus sabaeus, vero, 72 h; procedure, shortened: as §3

| Compound | MIC (Escherichia coli [1]) | MIC (Escherichia coli [2]) | MIC (Klebsiella pneumoniae [3]) | MIC (Klebsiella pneumoniae [4]) | MIC (Pseudomonas aeruginosa) | MIC (Acinetobacter baumannii) | CC50 at 72 h [5] | LD50 at 168 h [6] | Activity (Mus musculus [7]) | Activity (Mus musculus [8]) | Activity (Mus musculus [9]) | CC50 (Vero) |
| --- | --- | --- | --- | --- | --- | --- | --- | --- | --- | --- | --- | --- |
| CC[C@H](C)[C@@H]1NC(=O)[C@@H](CC(C)C)NC(=O)[C@H](CCN)NC(=O)[C@@H](NC(=O)[C@H](CCN)NC(=O)[C@@H](NC(=O)[C@H](CCN)NC(=O)CCCCC(C)C)[C@@H](C)O)CCNC(=O)[C@H]([C@@H](C)O)NC(=O)[C@H](CCN)NC(=O)[C@H](CCN)NC1=O | 1 µg/mL (≈ 0.865 µM) | 0.5 µg/mL (≈ 0.433 µM) | 0.5 µg/mL (≈ 0.433 µM) | 1 µg/mL (≈ 0.865 µM) | 2 µg/mL (≈ 1.73 µM) | 1 µg/mL (≈ 0.865 µM) | 199 µg/mL (≈ 172 µM) | 12.9 mg/kg |  |  |  |  |
| CC(C)CCCCC(=O)N[C@@H](CCN)C(=O)N[C@H](C(=O)N[C@@H](CCN)C(=O)N[C@H]1CCNC(=O)[C@H]([C@@H](C)O)NC(=O)[C@H](CCN)NC(=O)[C@H](CCN)NC(=O)[C@H]([C@@H](C)O)NC(=O)[C@@H](CC(C)C)NC(=O)[C@H](CCN)NC1=O)[C@@H](C)O | 0.5 µg/mL (≈ 0.437 µM) | 0.25 µg/mL (≈ 0.219 µM) | 0.5 µg/mL (≈ 0.437 µM) | 0.5 µg/mL (≈ 0.437 µM) | 0.5 µg/mL (≈ 0.437 µM) | 1 µg/mL (≈ 0.875 µM) | 276 µg/mL (≈ 241 µM) | 13 mg/kg | Non-Toxic | Non-Toxic | Non-Toxic |  |
| CC[C@H](C)CCCCC(=O)N[C@@H](CCN)C(=O)N[C@H](C(=O)N[C@@H](CCN)C(=O)N[C@H]1CCNC(=O)[C@H]([C@@H](C)O)NC(=O)[C@H](CCN)NC(=O)[C@H](CCN)NC(=O)[C@H]([C@@H](C)O)NC(=O)[C@@H](CC(C)C)NC(=O)[C@H](CCN)NC1=O)[C@@H](C)O (X1-[Dab]T[Dab][Dab][Dab][dL]T[Dab][Dab]T; lactam 4-C) | 0.25 µg/mL (≈ 0.216 µM) | ≤ 0.03 µg/mL | 0.25 µg/mL (≈ 0.216 µM) | 0.5 µg/mL (≈ 0.432 µM) | 1 µg/mL (≈ 0.864 µM) | 0.5 µg/mL (≈ 0.432 µM) | 96 µg/mL (≈ 82.9 µM) | 11.4 mg/kg |  |  |  |  |
| CC(C)CCCCC(=O)N[C@@H](CCN)C(=O)N[C@H](C(=O)N[C@@H](CCN)C(=O)N[C@H]1CCNC(=O)[C@H]([C@@H](C)O)NC(=O)[C@H](CCN)NC(=O)[C@H](CCN)NC(=O)[C@H](C(C)C)NC(=O)[C@@H](CC(C)C)NC(=O)[C@H](CCN)NC1=O)[C@@H](C)O ({Heptanoyl(6-Me)}-[Dab]T[Dab][Dab][Dab][dL]V[Dab][Dab]T; lactam 4-C) | 0.5 µg/mL (≈ 0.438 µM) | 0.25 µg/mL (≈ 0.219 µM) | 0.5 µg/mL (≈ 0.438 µM) | 0.5 µg/mL (≈ 0.438 µM) | 2 µg/mL (≈ 1.75 µM) | 1 µg/mL (≈ 0.876 µM) | 225 µg/mL (≈ 197 µM) | 13.2 mg/kg |  |  |  |  |
| CCC[C@@H]1NC(=O)[C@@H](CC(C)C)NC(=O)[C@H](CCN)NC(=O)[C@@H](NC(=O)[C@H](CCN)NC(=O)[C@@H](NC(=O)[C@H](CCN)NC(=O)CCCCC(C)C)[C@@H](C)O)CCNC(=O)[C@H]([C@@H](C)O)NC(=O)[C@H](CCN)NC(=O)[C@H](CCN)NC1=O ({Heptanoyl(6-Me)}-[Dab]T[Dab][Dab][Dab][dL][Nva][Dab][Dab]T; lactam 4-C) | 0.5 µg/mL (≈ 0.438 µM) | 0.25 µg/mL (≈ 0.219 µM) | 0.5 µg/mL (≈ 0.438 µM) | 0.5 µg/mL (≈ 0.438 µM) | 1 µg/mL (≈ 0.876 µM) | 0.5 µg/mL (≈ 0.438 µM) | 168 µg/mL (≈ 147 µM) | 12.4 mg/kg |  |  |  |  |
| CC(C)CCCCC(=O)N[C@@H](CCN)C(=O)N[C@H](C(=O)N[C@H](CO)C(=O)N[C@H]1CCNC(=O)[C@H]([C@@H](C)O)NC(=O)[C@H](CCN)NC(=O)[C@H](CCN)NC(=O)[C@H]([C@@H](C)O)NC(=O)[C@@H](Cc2ccccc2)NC(=O)[C@H](CCN)NC1=O)[C@@H](C)O ({Heptanoyl(6-Me)}-[Dab]T[dS][Dab][Dab][dF]T[Dab][Dab]T; lactam 4-C) | 0.25 µg/mL (≈ 0.215 µM) | 0.25 µg/mL (≈ 0.215 µM) | 0.5 µg/mL (≈ 0.429 µM) | 0.5 µg/mL (≈ 0.429 µM) | 2 µg/mL (≈ 1.72 µM) | 0.25 µg/mL (≈ 0.215 µM) | > 500 µg/mL | 17 mg/kg | Non-Toxic | Non-Toxic | Non-Toxic |  |
| CC(C)CCCCC(=O)N[C@@H](CCN)C(=O)N[C@H](C(=O)N[C@H](CO)C(=O)N[C@H]1CCNC(=O)[C@H]([C@@H](C)O)NC(=O)[C@H](CCN)NC(=O)[C@H](CCN)NC(=O)[C@H]([C@@H](C)O)NC(=O)[C@@H](CC(C)C)NC(=O)[C@H](CCN)NC1=O)[C@@H](C)O ({Heptanoyl(6-Me)}-[Dab]T[dS][Dab][Dab][dL]T[Dab][Dab]T; lactam 4-C) | 0.25 µg/mL (≈ 0.221 µM) | 0.12 µg/mL (≈ 0.106 µM) | 0.5 µg/mL (≈ 0.442 µM) | 0.5 µg/mL (≈ 0.442 µM) | 4 µg/mL (≈ 3.54 µM) | 0.12 µg/mL (≈ 0.106 µM) | 318 µg/mL (≈ 281 µM) | 20.5 mg/kg | Toxic | Toxic | Toxic |  |
| CC(C)CCCCC(=O)N[C@@H](CCN)C(=O)N[C@H](C(=O)N[C@@H](CCN)C(=O)N[C@H]1CCNC(=O)[C@H]([C@@H](C)O)NC(=O)[C@H](CCN)NC(=O)[C@H](CCN)NC(=O)[C@H](CC(C)C)NC(=O)[C@@H](CC(C)C)NC(=O)[C@H](CCN)NC1=O)[C@@H](C)O [COLISTIN B] ({Heptanoyl(6-Me)}-[Dab]T[Dab][Dab][Dab][dL]L[Dab][Dab]T; lactam 4-C) | 0.5 µg/mL (≈ 0.433 µM) | 0.5 µg/mL (≈ 0.433 µM) | 1 µg/mL (≈ 0.865 µM) | 1 µg/mL (≈ 0.865 µM) | 2 µg/mL (≈ 1.73 µM) | 0.5 µg/mL (≈ 0.433 µM) | 244 µg/mL (≈ 211 µM) | 11.3 mg/kg | Non-Toxic | Non-Toxic | Non-Toxic |  |
| CC(C)CCCCC(=O)N[C@@H](CCN)C(=O)N[C@H](C(=O)N[C@@H](CCN)C(=O)N[C@H]1CCNC(=O)[C@H]([C@@H](C)O)NC(=O)[C@H](CCN)NC(=O)[C@H](CCN)NC(=O)[C@H](CC(C)C)NC(=O)[C@@H](Cc2ccccc2)NC(=O)[C@H](CCN)NC1=O)[C@@H](C)O [POLYMYXIN B2] ({Heptanoyl(6-Me)}-[Dab]T[Dab][Dab][Dab][dF]L[Dab][Dab]T; lactam 4-C) | 0.5 µg/mL (≈ 0.42 µM) | 0.5 µg/mL (≈ 0.42 µM) | 1 µg/mL (≈ 0.841 µM) | 1 µg/mL (≈ 0.841 µM) | 2 µg/mL (≈ 1.68 µM) | 0.5 µg/mL (≈ 0.42 µM) | 159 µg/mL (≈ 134 µM) | 12.6 mg/kg | Toxic | Toxic | Toxic |  |
| COLISTIN |  |  |  |  |  |  |  |  |  |  |  | 95 µg/mL |
